Measured values taken from ChEMBL document CHEMBL2331521, “Biologically active withanolides from Withania coagulans” (J Nat Prod, 2013).

Legend:
[1] = Cytotoxicity against mouse RAW264.7 cells assessed as cell survival at 20 ug/mL by SRB assay; format: cell-based; details: read-out: Survival
In short: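 RAW 264.7 cells run under the NO assay conditions (30 min sample pretreatment, then 1 μg/mL LPS for 20 h). Cells fixed with 10% TCA and stained with 0.4% SRB in 1% acetic acid. Bound dye dissolved in 10 mM Tris and OD read at 515 nm.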

[2] = system: RAW264.7; test: Cancer chemopreventive activity in mouse RAW264.7 cells assessed as inhibition of LPS-induced nitric oxide production at 20 ug/mL treated 30 mins before LPS challenge measured after 20 hrs by Griess reagent assay
[3] = Inhibition of TNFalpha-induced NFkappaB (unknown origin) activation expressed in HEK293 cells after 6 hrs by luciferase reporter gene assay; format: cell-based; details: Homo sapiens, HEK293, 6 h
In short: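 HEK293 cells stably transfected with luciferase reporter under multiple NF-κB response elements, seeded 2 × 10^4/well, grown 48 h in DMEM/10% FBS/2 mM glutamine. Medium replaced; cells given test substances plus human recombinant TNF-α 2 ng/mL (0.14 nM) for 6 h, lysed, frozen −80 °C overnight, luciferase luminescence read. Percent inhibition; IC50 from dilution series (top 20 μM), each tested three times, curve-fitted.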

[4] = system: HEK293; test: Inhibition of TNFalpha-induced NFkappaB (unknown origin) activation expressed in HEK293 cells at 20 uM after 6 hrs by luciferase reporter gene assay; format: cell-based; details: Homo sapiens
In short: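 HEK293 cells stably carrying an NF-κB response element–luciferase construct (hygromycin-selected). Seeded 2 × 10^4/well in DMEM with 10% FBS, antibiotics and 2 mM L-glutamine, grown 48 h. Fresh medium, then samples with recombinant human TNF-α 2 ng/mL (0.14 nM) for 6 h. Cells lysed, frozen overnight at −80 °C, luciferase luminescence read, percent inhibition calculated. TPCK positive control.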

[5] = Cytotoxicity against human HEK293 cells assessed as cell survival at 20 uM by SRB assay; format: cell-based; details: read-out: Survival
In short: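 293/NFκB-luc cells seeded 2 × 10^4/well and grown 48 h. Run in parallel with the reporter assay: fresh medium, samples plus TNF-α 2 ng/mL for 6 h. Fixed with 20% TCA at 4 °C for 30 min, stained with 0.4% SRB in 1% acetic acid for 30 min at room temperature. Dye solubilised in 10 mM Tris base (pH 10), OD read at 515 nm, percent survival calculated.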

[6] = system: RAW264.7; test: Cancer chemopreventive activity in mouse RAW264.7 cells assessed as inhibition of LPS-induced nitric oxide production treated 30 mins before LPS challenge measured after 20 hrs by Griess reagent assay
[7] = system: HEK293; test: Cytotoxicity against human HEK293 cells assessed as cell survival by SRB assay; format: cell-based
In short: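 293/NFκB-luc cells (HEK293 stably carrying NF-κB-response-element luciferase reporter) seeded 2 × 10^4/well, grown 48 h in DMEM/10% FBS; treated with samples plus TNF-α 2 ng/mL (0.14 nM) for 6 h. Then TCA-fixed (20%, 4 °C, 30 min), stained 0.4% SRB in 1% acetic acid, dye solubilized in 10 mM Tris base pH 10; OD 515 nm; percent survival at 20 μM.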

| Structure (SMILES) | viability at 20 ug/mL [1] | inhibition at 20 µg/mL [2] | IC50 [3] | inhibition [4] | viability at 20 µM [5] | IC50 [6] | IC50 [7] |
| --- | --- | --- | --- | --- | --- | --- | --- |
| CC1=C(C)C(=O)O[C@@H]([C@](C)(O)[C@@]2(O)CC[C@]3(O)[C@@H]4CC=C5C=CCC(=O)[C@]5(C)[C@H]4CC[C@]23C)C1 [WITHACOAGULIN I] | 100% | 69.8% | 8.8 µM | 89.9% | 89.4% | 29 µM | – |
| CC1=C(CO)C(=O)O[C@@H]([C@](C)(O)[C@@]2(O)CC=C3[C@@H]4CC=C5CC=CC(=O)[C@]5(C)[C@H]4CC[C@@]32C)C1 [WITHACOAGULIN H] | 70.4% | 100% | 5 µM | 98.3% | 90.3% | 3.1 µM | – |
| CC1=C(C)C(=O)O[C@@H]([C@](C)(O)[C@]2(O)CC[C@@]3(O)[C@@H]4CC=C5CC=CC(=O)[C@]5(C)[C@H]4CC[C@]23C)C1 [WITHANOLIDE F] | 100% | 84.6% | 5.7 µM | 90.8% | 100% | 10.9 µM | – |
| CC1=C(CO)C(=O)O[C@@H]([C@](C)(O)[C@]2(O)CC[C@@]3(O)[C@@H]4CC=C5CC=CC(=O)[C@]5(C)[C@H]4CC[C@]23C)C1 | 100% | 95.1% | 1.6 µM | 90.1% | 88.6% | 6.9 µM | – |
| CC1=C(C)C(=O)O[C@@H]([C@](C)(O)[C@H]2CC[C@@]3(O)[C@@H]4CC=C5CC=CC(=O)[C@]5(C)[C@H]4CC[C@]23C)C1 | 100% | 88.5% | 12.3 µM | 86.9% | 71.9% | 37.5 µM | – |
| Cc1ccc(S(=O)(=O)/C=C/C#N)cc1 | – | – | 5 µM | – | – | – | – |
| CC1=C(CO)C(=O)O[C@@H]([C@](C)(O)[C@H]2CC[C@@]3(O)[C@@H]4CC=C5CC=CC(=O)[C@]5(C)[C@H]4CC[C@]23C)C1 | 100% | 31.4% | 7 µM | 92.8% | 100% | – | – |
| Cc1ccc(S(=O)(=O)N[C@@H](Cc2ccccc2)C(=O)CCl)cc1 [TPCK] | – | – | 10.8 µM | – | – | – | 3.8 µM |
| CC1=C(C)C(=O)O[C@@H]([C@](C)(O)C2=CC[C@@]3(O)[C@@H]4CC=C5CC=CC(=O)[C@]5(C)[C@H]4CC[C@]23C)C1 | 100% | 69.1% | 5.7 µM | 90.2% | 100% | 10.4 µM | – |
| CC1=C(CO)C(=O)O[C@@H]([C@](C)(O)[C@@]2(O)CC[C@H]3[C@@H]4CC=C5CC=CC(=O)[C@]5(C)[C@H]4CC[C@@]32C)C1 [WITHACOAGULIN G] | 96.7% | 100% | 11.8 µM | 90.1% | 93.2% | 1.9 µM | – |
| CC1=C(CO)C(=O)O[C@@H]([C@](C)(O)[C@H]2CC=C3[C@@H]4CC=C5CC=CC(=O)[C@]5(C)[C@H]4CC[C@@]32C)C1 | 100% | 76.3% | 12.4 µM | 88.6% | 48.3% | 38.2 µM | – |
